Measurements taken from ChEMBL document CHEMBL3779892, “Increasing the binding affinity of VEGFR-2 inhibitors by extending their hydrophobic interaction with the active site: Design, synthesis and biological evaluation of 1-substituted-4-(4-methoxybenzyl)phthalazine derivatives” (Eur J Med Chem, 2016).

How the values were obtained:
Format in all cases: functional
ACHN = assay: Growth inhibition of human ACHN cells at 10 uM after 48 hrs by sulforhodamine B assay; conditions: read-out: GI
Summary of the method: (§1)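 Run at NCI on the 60-line panel. Cells grown in RPMI 1640 with 5% FBS and 2 mM L-glutamine, plated at 5000–40,000 cells/well by doubling time, and held 24 h at 37 °C before dosing. Drug (DMSO stock) given at a single final 10 µM in triplicate wells for 48 h. Adherent cells fixed with cold TCA (10% final), suspension cells with 16% TCA. SRB stain read at 515 nm. Percent growth from Tz, C and Ti.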

[1] = Growth inhibition of human SF295 cells at 10 uM after 48 hrs by sulforhodamine B assay; conditions: SF-295, 48 h, read-out: GI; summary of the method: as §1
[2] = Growth inhibition of human NCI-ADR-RES cells at 10 uM after 48 hrs by sulforhodamine B assay; conditions: read-out: GI; summary of the method: as §1
[3] = Growth inhibition of human HOP92 cells at 10 uM after 48 hrs by sulforhodamine B assay; conditions: HOP-92, 48 h, read-out: GI; summary of the method: as §1
NCI-H226 = assay: Growth inhibition of human NCI-H226 cells at 10 uM after 48 hrs by sulforhodamine B assay; conditions: NCI-H226, 48 h, read-out: GI; summary of the method: as §1
A498 = assay: Growth inhibition of human A498 cells at 10 uM after 48 hrs by sulforhodamine B assay; conditions: A498, 48 h, read-out: GI; summary of the method: as §1
HT-29 = assay: Growth inhibition of human HT-29 cells at 10 uM after 48 hrs by sulforhodamine B assay; conditions: HT-29, 48 h, read-out: GI; summary of the method: as §1
MDA-MB-468 = assay: Growth inhibition of human MDA-MB-468 cells at 10 uM after 48 hrs by sulforhodamine B assay; conditions: MDA-MB-468, 48 h, read-out: GI; summary of the method: as §1
[4] = Growth inhibition of human SF268 cells at 10 uM after 48 hrs by sulforhodamine B assay; conditions: SF-268, 48 h, read-out: GI; summary of the method: as §1
NCI-H460 = assay: Growth inhibition of human NCI-H460 cells at 10 uM after 48 hrs by sulforhodamine B assay; conditions: NCI-H460, 48 h, read-out: GI; summary of the method: as §1
[5] = Growth inhibition of human SNB19 cells at 10 uM after 48 hrs by sulforhodamine B assay; conditions: SNB-19, 48 h, read-out: GI; summary of the method: as §1
[6] = Growth inhibition of human Hs 578T cells at 10 uM after 48 hrs by sulforhodamine B assay; conditions: read-out: GI; summary of the method: as §1
KM12 = assay: Growth inhibition of human KM12 cells at 10 uM after 48 hrs by sulforhodamine B assay; conditions: KM12, 48 h, read-out: GI; summary of the method: as §1
[7] = Growth inhibition of human DU145 cells at 10 uM after 48 hrs by sulforhodamine B assay; conditions: DU-145, 48 h, read-out: GI; summary of the method: as §1
K562 = assay: Growth inhibition of human K562 cells at 10 uM after 48 hrs by sulforhodamine B assay; conditions: K562, 48 h, read-out: GI; summary of the method: as §1
[8] = Growth inhibition of human OVCAR8 cells at 10 uM after 48 hrs by sulforhodamine B assay; conditions: OVCAR-8, 48 h, read-out: GI; summary of the method: as §1
M14 = assay: Growth inhibition of human M14 cells at 10 uM after 48 hrs by sulforhodamine B assay; conditions: M14, 48 h, read-out: GI; summary of the method: as §1
MDA-MB-435 = assay: Growth inhibition of human MDA-MB-435 cells at 10 uM after 48 hrs by sulforhodamine B assay; conditions: MDA-MB-435, 48 h, read-out: GI; summary of the method: as §1
[9] = Growth inhibition of human SNB75 cells at 10 uM after 48 hrs by sulforhodamine B assay; conditions: SNB-75, 48 h, read-out: GI; summary of the method: as §1
SK-MEL-5 = assay: Growth inhibition of human SK-MEL-5 cells at 10 uM after 48 hrs by sulforhodamine B assay; conditions: SK-MEL-5, 48 h, read-out: GI; summary of the method: as §1
[10] = Growth inhibition of human SW620 cells at 10 uM after 48 hrs by sulforhodamine B assay; conditions: SW-620, 48 h, read-out: GI
Summary of the method: (§2)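 NCI-60 panel, adherent cells grown in RPMI 1640 with 5% FBS and 2 mM L-glutamine, plated at 5000–40,000 cells/well and preincubated 24 h at 37 °C, 5% CO2. 10 µM final compound from DMSO stock, triplicate wells, 48 h. Fixed with cold TCA (10% final, 60 min, 4 °C) and stained with 0.4% SRB. Absorbance read at 515 nm; growth calculated against time-zero and control wells.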

SK-MEL-28 = assay: Growth inhibition of human SK-MEL-28 cells at 10 uM after 48 hrs by sulforhodamine B assay; conditions: SK-MEL-28, 48 h, read-out: GI; summary of the method: as §1
[11] = Growth inhibition of human UACC62 cells at 10 uM after 48 hrs by sulforhodamine B assay; conditions: UACC-62, 48 h, read-out: GI; summary of the method: as §2
A549 = assay: Growth inhibition of human A549 cells at 10 uM after 48 hrs by sulforhodamine B assay; conditions: A549, 48 h, read-out: GI; summary of the method: as §1
CCRF-CEM = assay: Growth inhibition of human CCRF-CEM cells at 10 uM after 48 hrs by sulforhodamine B assay; conditions: read-out: GI; summary of the method: as §1
SR = assay: Growth inhibition of human SR cells at 10 uM after 48 hrs by sulforhodamine B assay; conditions: read-out: GI
Summary of the method: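 NCI-60 screen. Cells were grown in RPMI 1640 with 5% FBS and 2 mM L-glutamine, plated at 5000–40,000 cells/well and held 24 h at 37 °C, 5% CO2. Single 10 µM final dose from DMSO stock, triplicate wells, 48 h. Settled cells were fixed with 80% TCA (16% final) and stained with 0.4% SRB. Dye was solubilized in 10 mM Tris and read at 515 nm. Growth was calculated against time-zero and untreated wells.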

[12] = Growth inhibition of human PC3 cells at 10 uM after 48 hrs by sulforhodamine B assay; conditions: PC-3, 48 h, read-out: GI; summary of the method: as §1
[13] = Growth inhibition of human UO31 cells at 10 uM after 48 hrs by sulforhodamine B assay; conditions: UO-31, 48 h, read-out: GI; summary of the method: as §2
[14] = Growth inhibition of human OVCAR3 cells at 10 uM after 48 hrs by sulforhodamine B assay; conditions: OVCAR-3, 48 h, read-out: GI; summary of the method: as §1
NCI-H522 = assay: Growth inhibition of human NCI-H522 cells at 10 uM after 48 hrs by sulforhodamine B assay; conditions: NCI-H522, 48 h, read-out: GI; summary of the method: as §1
MDA-MB-231 = assay: Growth inhibition of human MDA-MB-231 cells at 10 uM after 48 hrs by sulforhodamine B assay; conditions: MDA-MB-231, 48 h, read-out: GI; summary of the method: as §1
NCI-H23 = assay: Growth inhibition of human NCI-H23 cells at 10 uM after 48 hrs by sulforhodamine B assay; conditions: NCI-H23, 48 h, read-out: GI; summary of the method: as §1
[15] = Growth inhibition of human OVCAR5 cells at 10 uM after 48 hrs by sulforhodamine B assay; conditions: OVCAR-5, 48 h, read-out: GI; summary of the method: as §1

Row | SMILES | inhibition of growth at 10 µM (ACHN) | inhibition of growth at 10 µM [1] | inhibition of growth at 10 µM [2] | inhibition of growth at 10 µM [3] | inhibition of growth at 10 µM (NCI-H226) | inhibition of growth at 10 µM (A498) | inhibition of growth at 10 µM (HT-29) | inhibition of growth at 10 µM (MDA-MB-468) | inhibition of growth at 10 µM [4] | inhibition of growth at 10 µM (NCI-H460) | inhibition of growth at 10 µM [5] | inhibition of growth at 10 µM [6] | inhibition of growth at 10 µM (KM12) | inhibition of growth at 10 µM [7] | inhibition of growth at 10 µM (K562) | inhibition of growth at 10 µM [8] | inhibition of growth at 10 µM (M14) | inhibition of growth at 10 µM (MDA-MB-435) | inhibition of growth at 10 µM [9] | inhibition of growth at 10 µM (SK-MEL-5) | further results
1 | COc1ccc(Cc2nnc(Nc3ccc(Cl)cc3)c3ccccc23)cc1 | 47% | 50% | 48% | 76% | 34% | 53% | 50% | 42% | < 30% | 45% | 38% | 35% | 30% | 42% | 48% | 35% | 47% | 30% | < 30% | 35% | inhibition of growth at 10 µM [10]: < 30%; inhibition of growth at 10 µM (SK-MEL-28): < 30%; inhibition of growth at 10 µM [11]: 60%; inhibition of growth at 10 µM (A549): 40%; inhibition of growth at 10 µM (CCRF-CEM): 46%; inhibition of growth at 10 µM (SR): 54%; inhibition of growth at 10 µM [12]: 51%; inhibition of growth at 10 µM [13]: 68%; inhibition of growth at 10 µM [14]: 40%; inhibition of growth at 10 µM (NCI-H522): 38%; inhibition of growth at 10 µM (MDA-MB-231): 36%; inhibition of growth at 10 µM (NCI-H23): 39%; inhibition of growth at 10 µM [15]: < 30%
2 | COc1ccc(Cc2nnc(Nc3cccc(C(F)(F)F)c3)c3ccccc23)cc1 | 31% | 38% | 40% | 63% | 40% | 40% | 49% | 42% | < 30% | 50% | 45% | < 30% | 40% | < 30% | 49% | 35% | < 30% | < 30% | < 30% | < 30% | inhibition of growth at 10 µM [10]: < 30%; inhibition of growth at 10 µM (SK-MEL-28): < 30%; inhibition of growth at 10 µM [11]: 42%; inhibition of growth at 10 µM (A549): 57%; inhibition of growth at 10 µM (CCRF-CEM): 39%; inhibition of growth at 10 µM (SR): 52%; inhibition of growth at 10 µM [12]: 49%; inhibition of growth at 10 µM [13]: 66%; inhibition of growth at 10 µM [14]: 48%; inhibition of growth at 10 µM (NCI-H522): 45%; inhibition of growth at 10 µM (MDA-MB-231): 46%; inhibition of growth at 10 µM (NCI-H23): 42%; inhibition of growth at 10 µM [15]: < 30%
